In ChEMBL document CHEMBL4052822, “Design and Synthesis of Orally Bioavailable Piperazine Substituted 4(1H)-Quinolones with Potent Antimalarial Activity: Structure-Activity and Structure-Property Relationship Studies” (J Med Chem, 2018):
Activity calls are given as the source filed them. No cut-off for these calls is given here.

Legend:
[1] = Resistance index, ratio of EC50 for mefloquine/chloroquine/atovaquone/pyrimethamine-resistant Plasmodium falciparum TM90-C2B to EC50 for pyrimethamine/chloroquine-resistant Plasmodium falciparum W2; format: functional
Plasmodium falciparum [2] = assay: Antimalarial activity against mefloquine/chloroquine/atovaquone/pyrimethamine-resistant Plasmodium falciparum TM90-C2B infected in human type A-positive erythrocytes after 48 hrs by [3H]-hypoxanthine incorporation assay; format: functional, cell-based
In short: (§1)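 Compound from 10.0 mM DMSO stock, diluted ≥1:400, then 11 concentrations in duplicate. Incubated at 37 °C under 90% N2/5% O2/5% CO2 for 48 h, then 3H-hypoxanthine added for 24 h more. CPM counted; EC50 by nonlinear regression.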

Plasmodium falciparum [3] = assay: Antimalarial activity against pyrimethamine/chloroquine-resistant Plasmodium falciparum W2 infected in human type A-positive erythrocytes after 48 hrs by [3H]-hypoxanthine incorporation assay; format: functional, cell-based; in short: as §1
Plasmodium berghei [4] = assay: Antimalarial activity against Plasmodium berghei infected in human HepG2 cells after 44 hrs by luciferase assay; format: functional, cell-based; conditions: HepG2, 44 h
In short: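 HepG2 cells, 75000 per well, in DMEM with 10% FBS at 37 °C, 5% CO2. 5000 Pb luciferase sporozoites from dissected mosquito salivary glands added per well for 3 h, then washed three times with PBS. Serially diluted compound added in triplicate, 44 h at 37 °C. Cells lysed, luciferase substrate added, luminescence read.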

J774 = assay: Cytotoxicity against mouse J774 cells after 72 hrs by CellTiter-96 aqueous one solution cell proliferation assay; format: cell-based; conditions: J774, 72 h
In short: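 Compounds from 10 µg/mL or 20 µM top concentration, 1:2 serial dilutions over 11 concentrations, 72 h at 37 °C, 5% CO2. MTS-type reagent added for 4 h, absorbance read at 490 nm. IC50 by nonlinear regression.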

Plasmodium berghei [5] = assay: animal or person; conditions: in Mus musculus, po, read-out: INH
[6] = Aqueous solubility of compound at pH 6.5; format: physicochemical
Plasmodium berghei [7] = assay: Antimalarial activity against blood stage form of GFP transfected Plasmodium berghei infected in mouse assessed as protection against parasitemia at 10 mg/kg, po administered on day 3, 4, 5 post infection measured on day 30 by Thompson test; format: functional, organism-based
In short: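 Modified Thompson model: mice inoculated ip with 2×10^6 P. berghei (GFP)-infected red blood cells, parasitemia near 1% by day 3. […] Animals followed for 30 days; survival to day 30 with parasitemia below 1% counted as cure.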

Structure (SMILES)	Ratio EC50 [1]	EC50 (Plasmodium falciparum [2]) [nM]	EC50 (Plasmodium falciparum [3]) [nM]	EC50 (Plasmodium berghei [4]) [nM]	EC50 (J774) [nM]	inhibition in vivo at 50 mg/kg (Plasmodium berghei [5]) [%]	solubility [6] [µM]	Activity (Plasmodium berghei [7])
COC(=O)c1c[nH]c2cc(N3CCN(Cc4ccc(OC)cc4)CC3)ccc2c1=O	65	1300	20	–	–	–	–	–
COC(=O)c1c[nH]c2cc(CN3CCN(c4ccc(C(F)(F)F)cc4)CC3)c(OC)cc2c1=O	–	210	6.4	9.6	> 20000	–	–	–
COC(=O)c1c[nH]c2cc(CN3CCN(Cc4ccc(OC)cc4)CC3)c(C)cc2c1=O	–	1000	2.4	–	> 20000	–	–	–
COC(=O)c1c[nH]c2cc(CN3CCN(c4ccccc4)CC3)c(OC)cc2c1=O	–	490	1.6	110	> 20000	82.4	–	–
COC(=O)c1c[nH]c2cc(N3CCN(c4ccc(OC)cc4)CC3)c(OC)cc2c1=O	47	2000	43	> 100	> 20000	–	–	–
COC(=O)c1c[nH]c2cc(CCN3CCN(c4ccccc4)CC3)ccc2c1=O	60	1500	25	–	> 20000	–	≥ 80	–
O=c1c(Cl)c[nH]c2cc(CN3CCN(c4ccc(F)cc4)CC3)ccc12	–	> 2000	1100	–	> 20000	71.9	–	–
O=C1C(O)=C([C@H]2CC[C@H](c3ccc(Cl)cc3)CC2)C(=O)c2ccccc21 [ATOVAQUONE]	–	–	–	–	28000	–	–	Active
COC(=O)c1c[nH]c2cc(CN3CCN(c4ccc(OC)cc4)CC3)c(OC)cc2c1=O	–	860	3.4	10	16000	70.6	–	–
COC(=O)c1c[nH]c2cc(N3CCN(Cc4ccccc4)CC3)c(OC)cc2c1=O	–	200	64	–	12000	–	–	–
COC(=O)c1c[nH]c2cc(CN3CCN(c4ccc(C(F)(F)F)cc4)CC3)c(C)cc2c1=O	–	100	0.066	–	> 20000	–	–	–
COC(=O)c1c[nH]c2cc(N3CCN(Cc4ccccc4)CC3)c(C)cc2c1=O	75	980	13	> 100	> 20000	–	–	–
COC(=O)c1c[nH]c2ccc(CN3CCN(c4ccc(C(F)(F)F)cc4)CC3)cc2c1=O	–	> 2000	45	85	> 20000	–	–	–
Cc1cc(=O)c2ccc(CN3CCN(c4ccc(F)cc4)CC3)cc2[nH]1	1.2	1500	1200	–	> 20000	–	–	–
COC(=O)c1c[nH]c2cc(N3CCN(c4ccccc4)CC3)c(C)cc2c1=O	–	1100	46	–	17000	31.6	–	–
COC(=O)c1c[nH]c2ccc(CN3CCN(c4ccc(OC)cc4)CC3)cc2c1=O	–	> 2000	160	> 100	> 20000	–	–	–
COC(=O)c1c[nH]c2cc(CN3CCN(c4ccccc4)CC3)c(C)cc2c1=O	–	150	0.44	6.9	12000	–	–	inactive
Cc1[nH]c2cc(CN3CCN(c4ccc(C(F)(F)F)cc4)CC3)ccc2c(=O)c1Cl	11	1500	140	–	> 20000	–	–	–
COC(=O)c1c[nH]c2cc(CN3CCN(c4ccc(F)cc4)CC3)c(OC)cc2c1=O	–	220	1.8	32	> 20000	56.9	–	–

Structure (SMILES)	Ratio EC50 [1]	EC50 (Plasmodium falciparum [2]) [nM]	EC50 (Plasmodium falciparum [3]) [nM]	EC50 (Plasmodium berghei [4]) [nM]	EC50 (J774) [nM]	inhibition in vivo at 50 mg/kg (Plasmodium berghei [5]) [%]	solubility [6] [µM]	Activity (Plasmodium berghei [7])
COC(=O)c1c[nH]c2cc(N3CCN(Cc4ccccc4)CC3)ccc2c1=O	–	860	16	85	> 20000	–	–	–
C[C@H]1[C@@H](O)O[C@@H]2O[C@@]3(C)CC[C@H]4[C@H](C)CC[C@@H]1[C@@]24OO3 [ARTENIMOL]	–	–	–	–	1500	–	–	–
COC(=O)c1c[nH]c2cc(CN3CCN(Cc4ccccc4)CC3)c(OC)cc2c1=O	–	> 2000	5.5	9.3	> 20000	19.3	–	–
COC(=O)c1c[nH]c2cc(CN3CCN(Cc4ccc(OC)cc4)CC3)c(OC)cc2c1=O	–	> 2000	10	52	> 20000	24.6	–	–
COC(=O)c1c[nH]c2cc(CCN3CCN(Cc4ccccc4)CC3)ccc2c1=O	–	> 2000	120	160	> 20000	–	≥ 80	–
COC(=O)c1c[nH]c2ccc(CN3CCN(c4ccc(F)cc4)CC3)cc2c1=O	–	> 2000	110	–	> 20000	–	–	–
CCN(CC)CCCC(C)Nc1ccnc2cc(Cl)ccc12 (centres undefined) [CHLOROQUINE]	–	–	–	–	47200	–	–	–
COC(=O)c1c[nH]c2cc(N3CCN(c4ccccc4)CC3)ccc2c1=O	–	250	4.5	74	> 20000	–	< 20	–
COC(=O)c1c[nH]c2cc(CN3CCN(Cc4ccc5c(c4)OCO5)CC3)ccc2c1=O	–	> 2000	160	–	> 20000	–	–	–
COC(=O)c1c[nH]c2cc(CN3CCN(c4ccc(OC)cc4)CC3)c(C)cc2c1=O	–	180	0.57	4.1	> 20000	–	–	–
COC(=O)c1c[nH]c2cc(N3CCN(c4ccc(OC)cc4)CC3)ccc2c1=O	20	150	7.8	–	> 20000	–	–	–
COC(=O)c1c[nH]c2ccc(CN3CCN(c4ccccc4)CC3)cc2c1=O	–	> 2000	150	91	> 20000	–	–	–
COC(=O)c1c[nH]c2cc(N3CCN(c4ccccc4)CC3)c(OC)cc2c1=O	–	800	37	–	17000	–	–	–
COC(=O)c1c[nH]c2cc(CN3CCN(c4ccc(OC)cc4)CC3)ccc2c1=O	–	220	3.6	0.12	–	39.2	–	–
COC(=O)c1c[nH]c2cc(CCN3CCN(Cc4ccc(OC)cc4)CC3)ccc2c1=O	–	–	12	–	> 20000	–	≥ 80	–
COC(=O)c1c[nH]c2cc(CN3CCN(Cc4ccccc4)CC3)ccc2c1=O	–	150	1.4	44	10000	12.3	≥ 80	–
COC(=O)c1c[nH]c2cc(CN3CCN(Cc4ccccc4)CC3)c(C)cc2c1=O	–	890	1.5	9.5	> 20000	24.6	–	–
COc1cc2c(=O)c(Br)c(C)[nH]c2cc1CN1CCN(c2ccc(C(F)(F)F)cc2)CC1	–	> 2000	130	–	> 20000	–	–	–
Cc1[nH]c2cc(CN3CCN(c4ccc(C(F)(F)F)cc4)CC3)ccc2c(=O)c1Br	0.8	95	120	–	> 20000	–	–	–
